≈ marks a conversion by molar mass, not a printed value. Calls of active or inactive are those of the source. The calls are words filed in the database; no cut-off is given here.
Legend:
[1] = Solubility of the compound at pH 7.4 after 18 hrs by UV-spectroscopy; assay type: physicochemical; conditions: buffer
How it was run: (§1)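 Measured in triplicate within at least one experiment; values reported as mean ± standard deviation.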

[2] = Permeability of the compound at 10 uM by PAMPA; assay type: ADME; how it was run: as §1
DCN1-like protein 1 [3] = target: T1, DCN1-like protein 1 (Homo sapiens, UniProt Q96GG9); test: Binding affinity biotinylated human GST-tagged DCN1 by ITC method
T1 sequence (Q96GG9 whole entry): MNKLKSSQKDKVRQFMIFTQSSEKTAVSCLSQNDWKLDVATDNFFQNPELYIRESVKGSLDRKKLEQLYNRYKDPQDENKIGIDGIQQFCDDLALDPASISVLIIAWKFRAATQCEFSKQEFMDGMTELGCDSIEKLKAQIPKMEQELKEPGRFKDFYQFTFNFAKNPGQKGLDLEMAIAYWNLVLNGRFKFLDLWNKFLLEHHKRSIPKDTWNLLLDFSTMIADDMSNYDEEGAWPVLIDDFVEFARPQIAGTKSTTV

DCN1-like protein 1 [4] = target: T1, DCN1-like protein 1; test: Inhibition of human DCN1-mediated cullin neddylation assessed as reduction in transfer of fluorescein-5-maleimide-tagged NEDD8 from N-terminally acetylated human UBE2M to CUL2-CTD measured for 10 sec by pulse-chase assay
BJ = test: Growth inhibition of human BJ cells; assay type: cell-based
How it was run: (§2)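 In vitro monolayer proliferation assay in BJ cells (normal fibroblasts lacking DCN1 amplification) and HCC95 cells (squamous cell carcinoma line carrying DCN1 amplification). EC50 is reported as mean ± standard deviation from at least one experiment run in triplicate. A ">" value means less than 50% growth inhibition at the highest concentration tested.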

HCC95 = test: Growth inhibition of human HCC95 cells; assay type: functional, cell-based; how it was run: as §2
[5] = target: NEDD8 activating enzyme (Homo sapiens) (UniProt Q8TBC4+Q13564); test: Inhibition of human NAE1-UBA3 E1 activating enzyme assessed as reduction in CUL3 neddylation by measuring inhibition of UBE2M thiol-ester formation at 50 uM up to 60 mins by pulse-chase assay; assay type: protein-complex assay
[6] = target: T2, DCN1-like protein 3 (Homo sapiens) (UniProt Q8IWE4); test: Inhibition of human DCN3 stimulated N-terminal cys-tagged NEDD8 transfer from UBE2F to CUL2(CTD)-RBX1 at 10 uM measured up to 2 mins by pulse-chase assay
T2 sequence (whole entry): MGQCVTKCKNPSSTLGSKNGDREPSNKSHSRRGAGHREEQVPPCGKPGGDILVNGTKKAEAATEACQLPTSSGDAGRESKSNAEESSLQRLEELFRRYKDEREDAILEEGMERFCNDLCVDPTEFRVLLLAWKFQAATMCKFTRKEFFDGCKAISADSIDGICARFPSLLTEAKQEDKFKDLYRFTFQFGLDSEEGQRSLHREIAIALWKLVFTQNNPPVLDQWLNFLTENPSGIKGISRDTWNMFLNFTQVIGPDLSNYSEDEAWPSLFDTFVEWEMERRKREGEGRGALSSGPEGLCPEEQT

Homo sapiens = species on record: Homo sapiens; test: Inhibition of human RBX1-catalyzed CUL2(CTD) neddylation assessed as reduction in transfer of N-terminal cys-tagged NEDD8 from UBE2M to CUL2-CTD at 12.5 uM measured up to 6 mins by pulse-chase assay
How it was run: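 In vitro pulse-chase monitoring NEDD8 transfer from UBE2M to the CUL2 C-terminal domain, stimulated by DCN1 together with RBX1. The CUL2 domain stands in for cullins 1-5. The assay is a variation of a previously published pulse-chase format, also run against each of the five DCN family members.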

DCN1-like protein 1 [7] = target: T1, DCN1-like protein 1
[8] = target: DCN1-like protein 2 (Homo sapiens) (UniProt Q6PH85); test: Inhibition of human DCN2-mediated cullin neddylation assessed as reduction in transfer of fluorescein-5-maleimide-tagged NEDD8 from N-terminally acetylated human UBE2M to CUL2-CTD at 12.5 and 50 uM measured for 10 sec by pulse-chase assay
DCN1-like protein 2 (Homo sapiens), sequence (Q6PH85 whole entry): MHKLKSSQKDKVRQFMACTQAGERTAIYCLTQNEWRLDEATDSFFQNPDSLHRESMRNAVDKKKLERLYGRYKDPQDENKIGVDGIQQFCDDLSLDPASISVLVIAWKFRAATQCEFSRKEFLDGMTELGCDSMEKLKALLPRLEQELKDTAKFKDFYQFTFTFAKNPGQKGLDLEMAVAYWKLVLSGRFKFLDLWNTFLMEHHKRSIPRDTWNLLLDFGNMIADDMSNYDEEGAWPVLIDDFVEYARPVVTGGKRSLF

[9] = target: T2, DCN1-like protein 3 (Homo sapiens); test: Inhibition of human DCN3-mediated cullin neddylation assessed as reduction in transfer of fluorescein-5-maleimide-tagged NEDD8 from N-terminally acetylated human UBE2M to CUL2-CTD at 50 uM measured for 2 mins by pulse-chase assay
[10] = target: T3, DCN1-like protein 4 (Homo sapiens) (UniProt Q92564); test: Inhibition of human DCN4-mediated cullin neddylation assessed as reduction in transfer of fluorescein-5-maleimide-tagged NEDD8 from N-terminally acetylated human UBE2M to CUL2-CTD at 50 uM measured for 1 min by pulse-chase assay
T3 sequence (whole entry): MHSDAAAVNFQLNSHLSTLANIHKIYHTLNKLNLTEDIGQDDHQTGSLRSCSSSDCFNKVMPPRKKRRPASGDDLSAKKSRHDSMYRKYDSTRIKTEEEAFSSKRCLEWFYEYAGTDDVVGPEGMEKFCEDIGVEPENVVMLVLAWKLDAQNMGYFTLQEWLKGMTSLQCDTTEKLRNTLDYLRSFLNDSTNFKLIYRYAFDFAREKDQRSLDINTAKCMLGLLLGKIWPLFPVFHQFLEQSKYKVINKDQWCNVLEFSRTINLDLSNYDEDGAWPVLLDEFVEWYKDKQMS

[11] = target: T4, DCN1-like protein 5 (Homo sapiens) (UniProt Q9BTE7); test: Inhibition of human DCN5-mediated cullin neddylation assessed as reduction in transfer of fluorescein-5-maleimide-tagged NEDD8 from N-terminally acetylated human UBE2M to CUL2-CTD at 50 uM measured for 1 min by pulse-chase assay
T4 sequence (whole entry): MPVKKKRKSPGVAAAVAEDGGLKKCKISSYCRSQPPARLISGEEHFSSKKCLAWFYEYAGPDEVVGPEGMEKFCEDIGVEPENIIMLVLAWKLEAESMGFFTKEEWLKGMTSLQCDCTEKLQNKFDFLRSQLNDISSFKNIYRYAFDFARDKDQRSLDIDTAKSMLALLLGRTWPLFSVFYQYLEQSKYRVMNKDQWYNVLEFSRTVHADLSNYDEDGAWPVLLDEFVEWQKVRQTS

Structure (SMILES): CCCCN1CCC(N(Cc2ccccc2)C(=O)Nc2cccc(C(F)(F)F)c2)CC1
- solubility at 18 h [1]: 70 µM (≈ 30.3 µg/mL)
- Papp at 10 µM ([2]; PAMPA, read-out: permeability): > 2200 ×10⁻⁶ cm/s
- Kd (DCN1-like protein 1 [3]): 700 nM
- EC50 (DCN1-like protein 1 [4]): 140 nM
- EC50 (BJ): > 40000 nM
- EC50 (HCC95): > 40000 nM
- inhibition [5]: inactive
- inhibition [6]: inactive
- inhibition (Homo sapiens): inactive
- IC50 (DCN1-like protein 1 [7]): 260 nM

Structure (SMILES): CCCC(C)N1CCC(N(Cc2ccccc2)C(=O)Nc2cccc(C(F)(F)F)c2)CC1 (centres undefined)
- solubility at 18 h [1]: 57 µM (≈ 25.5 µg/mL)
- permeability ([2]; pampa, 10 µM): 1400 ×10⁻⁶ cm/s
- Kd (DCN1-like protein 1 [3]): 140 nM
- inhibition [8]: Active
- inhibition [9]: inactive
- inhibition [10]: inactive
- inhibition [11]: inactive
- EC50 (DCN1-like protein 1 [4]): 79 nM
- EC50 (BJ): > 40000 nM
- EC50 (HCC95): 47000 nM
- inhibition [5]: inactive
- inhibition [6]: inactive
- inhibition (Homo sapiens): inactive
- IC50 (DCN1-like protein 1 [7]): 62 nM

— ChEMBL document CHEMBL4219151, “Piperidinyl Ureas Chemically Control Defective in Cullin Neddylation 1 (DCN1)-Mediated Cullin Neddylation” (J Med Chem, 2018)
